Experimental data: ChEMBL document CHEMBL4364341, “Radiosensitization of Head and Neck Squamous Cell Carcinoma (HNSCC) by a Podophyllotoxin” (ACS Med Chem Lett, 2019)
Calls of active or inactive are those of the source. The rule behind the calls is not given here.

How the values were obtained:
[1] = test system: FaDu; experiment: Synergistic antiproliferative activity against human FADU cells assessed as reduction in colony formation unit followed by irradiation with 5 Gy IR and measured after 10 to 14 days by crystal violet staining based assay; assay type: functional, cell-based
[2] = test system: FaDu; experiment: Synergistic antiproliferative activity against human FADU cells assessed as fractional inhibition at 0.005 uM preincubated for 1 hr followed by irradiation with 2.5 Gy IR and measured after 6 days by MTT assay (reference value: 0.131); assay type: functional
How it was run: (§1)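 FaDu or SCC-25 cells were grown in DMEM with 10% FBS at 37 °C and 5% CO2. They were seeded at 1000 cells/well in 96-well plates for 24 h, then dosed with compound (fresh DMSO stock diluted in medium) or vehicle. After 1 h, X-rays were given with a sliding 5 mm lead shield, so one plate held 0, 2.5, 5 and 10 Gy columns. After 6 days, MTT (0.5 mg/mL, 45 min) was added, then DMSO, and A570 was read. Values were normalised to the unirradiated vehicle control. Fractional inhibition = 1 − surviving fraction.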

[3] = test system: FaDu; experiment: Synergistic antiproliferative activity against human FADU cells assessed as fractional inhibition at 0.05 uM preincubated for 1 hr followed by irradiation with 2.5 Gy IR and measured after 6 days by MTT assay (reference value: 0.131); assay type: functional; how it was run: as §1
[4] = test system: FaDu; experiment: Synergistic antiproliferative activity against human FADU cells assessed as fractional inhibition at 0.005 uM preincubated for 1 hr followed by irradiation with 5 Gy IR and measured after 6 days by MTT assay (reference value: 0.097); assay type: functional; how it was run: as §1
[5] = test system: FaDu; experiment: Synergistic antiproliferative activity against human FADU cells assessed as fractional inhibition at 5 uM preincubated for 1 hr followed by irradiation with 5 Gy IR and measured after 6 days by MTT assay (reference value: 0.097); assay type: functional; how it was run: as §1
[6] = test system: FaDu; experiment: Synergistic antiproliferative activity against human FADU cells assessed as combination index at 0.005 uM preincubated for 1 hr followed by irradiation with 5 Gy IR and measured after 6 days by MTT assay; assay type: functional
How it was run: (§2)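 Combination index was calculated by the Chou–Talalay median-effect method from the 6-day MTT viability data of the single-plate compound/X-ray (2.5, 5, 10 Gy) design. CI < 1 denotes synergy, CI = 1 additivity and CI > 1 antagonism.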

[7] = test system: FaDu; experiment: Synergistic antiproliferative activity against human FADU cells assessed as combination index at 0.005 uM preincubated for 1 hr followed by irradiation with 10 Gy IR and measured after 6 days by MTT assay; assay type: functional; how it was run: as §2
[8] = test system: SCC-25; experiment: Antiproliferative activity against human SCC25 cells assessed as fractional inhibition at 0.05 uM after 6 days in absence of irradiation by MTT assay; assay type: functional; how it was run: as §1
[9] = test system: SCC-25; experiment: Antiproliferative activity against human SCC25 cells assessed as fractional inhibition at 0.5 uM after 6 days in absence of irradiation by MTT assay; assay type: functional; how it was run: as §1
[10] = test system: SCC-25; experiment: Synergistic antiproliferative activity against human SCC25 cells assessed as fractional inhibition at 5 uM preincubated for 1 hr followed by irradiation with 2.5 Gy IR and measured after 6 days by MTT assay (reference value: 0.011); assay type: functional
How it was run: (§3)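 SCC-25 cells seeded 1000/well in 96-well plates in DMEM/10% FBS and left 24 h. Drug or vehicle added, then after 1 h X-irradiated to 2.5, 5 or 10 Gy on one plate using a shifted lead shield. Plates incubated 6 days, then MTT (0.5 mg/mL, 45 min), DMSO solubilisation, absorbance at 570 nm. Fractional inhibition = 1 − fraction of surviving cells.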

[11] = test system: SCC-25; experiment: Synergistic antiproliferative activity against human SCC25 cells assessed as fractional inhibition at 0.005 uM preincubated for 1 hr followed by irradiation with 10 Gy IR and measured after 6 days by MTT assay (reference value: 0.347); assay type: functional; how it was run: as §3
[12] = test system: SCC-25; experiment: Synergistic antiproliferative activity against human SCC25 cells assessed as fractional inhibition at 0.05 uM preincubated for 1 hr followed by irradiation with 10 Gy IR and measured after 6 days by MTT assay (reference value: 0.347); assay type: functional; how it was run: as §3
[13] = test system: SCC-25; experiment: Synergistic antiproliferative activity against human SCC25 cells assessed as combination index at 0.005 uM preincubated for 1 hr followed by irradiation with 2.5 Gy IR and measured after 6 days by MTT assay; assay type: functional
How it was run: (§4)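 SCC-25 cells grown in DMEM with 10% FBS at 37 °C, 5% CO2, seeded 1000 cells/well in 96-well plates and left 24 h. Drug in DMSO, diluted in complete medium, added 1 h before X-irradiation. A movable 5 mm lead shield gave 0, 2.5, 5 or 10 Gy on one plate. After 6 days, MTT readout at 570 nm. Combination index by Chou–Talalay from viability data.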

[14] = test system: SCC-25; experiment: Synergistic antiproliferative activity against human SCC25 cells assessed as combination index at 0.5 uM preincubated for 1 hr followed by irradiation with 5 Gy IR and measured after 6 days by MTT assay; assay type: functional; how it was run: as §4
[15] = test system: SCC-25; experiment: Synergistic antiproliferative activity against human SCC25 cells assessed as combination index at 0.05 uM preincubated for 1 hr followed by irradiation with 10 Gy IR and measured after 6 days by MTT assay; assay type: functional; how it was run: as §4
[16] = test system: SCC-25; experiment: Synergistic antiproliferative activity against human SCC25 cells assessed as combination index at 0.5 uM preincubated for 1 hr followed by irradiation with 10 Gy IR and measured after 6 days by MTT assay; assay type: functional; how it was run: as §4
[17] = test system: FaDu; experiment: Induction of cell cycle arrest in human FADU cells at 0.5 uM by propidium iodide staining based flow cytometry; assay type: functional
How it was run: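 Cell-cycle distribution was measured by propidium iodide staining and flow cytometry. Readings were taken 6 and 24 h after compound alone, 5 Gy IR alone, or the combination, against control.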

[18] = test system: SCC-25; experiment: Synergistic induction of apoptosis in human SCC25 cells at 0.5 uM followed irradiation with 5Gy IR incubated for 48 hrs by annexin V FITC and propidium iodide staining based flow cytometry; assay type: functional
How it was run: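 FaDu or SCC-25 cells, untreated, given 5 Gy IR, drug, or both. Apoptotic cells measured by annexin V flow cytometry 48 h after treatment. Percentage compared with control by t test.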

[19] = test system: SCC-25; experiment: Inhibition of cell migration in human SCC25 cells at 0.5 uM incubated for 12 and 24 hrs by microscopic analysis; assay type: functional, cell-based
How it was run: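 Scratch assay: 10^5 cells/well were grown to confluence in 12-well plates, with mitomycin C to block proliferation. Cells were treated with compound for 24 h, with or without 5 Gy IR, then scratched with a pipette tip, washed with PBS and given fresh medium. Imaging was at 0, 6, 12 and 24 h. % migration = gap decrease relative to the 0 h gap.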

[20] = test system: FaDu; experiment: Synergistic induction of apoptosis in human FADU cells assessed as decrease in Bcl2 at 0.5 uM followed by irradiation with 5 Gy IR incubated for 48 hrs by immunoblot analysis; assay type: functional, cell-based
How it was run: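 FaDu cells received drug, 5 Gy IR, or both; vehicle-only controls. Lysates collected after 48 h and immunoblotted with primary antibodies to NRF2, cyclin B1, CDK1, Bax and Bcl-2. Membranes stripped and reprobed for beta-actin as loading control.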

[21] = test system: SCC-25; experiment: Synergistic antiproliferative activity against human SCC25 cells assessed as reduction in cell viability at 1 uM preincubated for 1 hr followed by irradiation with 5 Gy IR and measured after 6 days by MTT assay relative to control; conditions: SCC-25, light or radiation study

SMILES: COc1ccc2c(c1)N(CCO)C1=C(C(=O)OC1)C2c1ccccc1 (configuration not stated)
- inhibition [1]: Dose-dependent effect
- IC50 ([1]; light or radiation study): 496 nM
- fractional inhibitory concentration index (FICI) [2]: 0.236
- fractional inhibitory concentration index (FICI) [3]: 0.383
- fractional inhibitory concentration index (FICI) [4]: 0.136
- fractional inhibitory concentration index (FICI) [5]: 0.633
- CI [6]: 1.822
- CI [7]: 0.856
- fractional inhibitory concentration index (FICI) [8]: 0.005
- fractional inhibitory concentration index (FICI) [9]: 0.361
- fractional inhibitory concentration index (FICI) [10]: 0.531
- fractional inhibitory concentration index (FICI) [11]: 0.388
- fractional inhibitory concentration index (FICI) [12]: 0.379
- CI [13]: 1.216
- CI [14]: 0.395
- CI [15]: 1.056
- CI [16]: 0.663
- Activity [17]: inactive
- fold change (FC) [18]: 7
- inhibition [19]: inactive
- Activity [20]: Active
- inhibition at 1 µM [21]: 65%
